From ChEMBL document CHEMBL1155273, “Search for new pharmacophores for antimalarial activity. Part III: synthesis and bioevaluation of new 6-thioureido-4-anilinoquinazolines” (Eur J Med Chem, 2009)
Converted amounts (≈) assume the structure as drawn. The source made the active and inactive calls. The calls are words filed in the database; no cut-off is given here.

Experiments:
[1] = tested on: Plasmodium yoelii nigeriensis; experiment: Antimalarial activity against multidrug-resistant Plasmodium yoelii nigeriensis infected Swiss mice (Mus musculus) assessed as suppression in parasitaemia at 100 mg/kg, perorally for 4 days measured on day 7; format: functional; details: route oral
Summary of the method: (§1)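 Swiss mice infected on day 0 with P. yoelii nigeriensis MDR (N67, chloroquine-resistant) parasitized cells. Groups of five mice received the test compound orally as an aqueous suspension at 50 or 100 mg/kg from day 0 to 4; five controls received vehicle only. Parasitaemia was read from tail-vein thin blood smears on days 4, 7, 14, 21 and 28, or until death.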

[2] = Selectivity index, ratio of CC50 for african green monkey (Cercopithecus aethiops) Vero cells to IC50 for chloroquine-sensitive Plasmodium falciparum 3D7; format: functional
Plasmodium falciparum = experiment: Antimalarial activity against chloroquine-sensitive Plasmodium falciparum 3D7; format: functional, organism-based
[3] = tested on: Plasmodium yoelii nigeriensis; experiment: Antimalarial activity against multidrug-resistant Plasmodium yoelii nigeriensis infected Swiss mice (Mus musculus) assessed as survival at 100 mg/kg, perorally for 4 days measured on day 28; format: functional; details: route oral; summary of the method: as §1
[4] = tested on: Plasmodium yoelii nigeriensis; experiment: Antimalarial activity against multidrug-resistant Plasmodium yoelii nigeriensis infected Swiss mice (Mus musculus) assessed as suppression in parasitaemia at 100 mg/kg, perorally for 4 days measured on day 4; format: functional; details: 96 h, route oral; summary of the method: as §1
[5] = tested on: Plasmodium yoelii nigeriensis; experiment: Antimalarial activity against multidrug-resistant Plasmodium yoelii nigeriensis infected Swiss mice (Mus musculus) assessed as survival at 100 mg/kg, perorally for 4 days measured on day 7; format: functional, organism-based; design: dose 100 mg/kg; summary of the method: as §1

Compound | IC50 (Plasmodium falciparum) | MIC (Plasmodium falciparum) | Ratio CC50/IC50 [2] | other results
COc1cccc(Nc2ncnc3ccc(NC(=S)Nc4ccc(Br)cc4)cc23)c1 | 0.106 mg/L (≈ 0.22 µM) | 1 mg/L (≈ 2.08 µM) | 187 | inhibition in vivo at 100 mg/kg [1]: 99.9%; Activity [3]: 50%; inhibition in vivo at 100 mg/kg [4]: 100%
COc1ccc(Nc2ncnc3ccc(NC(=S)Nc4ccc(Cl)cc4)cc23)cc1 |  | > 10 mg/L |  | 
COc1ccc(Nc2ncnc3ccc(NC(=S)Nc4cccc(C#N)c4)cc23)cc1OC |  | 10 mg/L (≈ 21.9 µM) |  | 
N#Cc1cccc(NC(=S)Nc2ccc3ncnc(Nc4cccc(Cl)c4)c3c2)c1 |  | > 10 mg/L |  | 
FC(F)(F)c1cccc(Nc2ncnc3ccc(NC(=S)Nc4cccc(Cl)c4)cc23)c1 |  | 10 mg/L (≈ 21.1 µM) |  | 
COc1ccc(Nc2ncnc3ccc(NC(=S)Nc4cccc(Cl)c4)cc23)cc1 |  | > 10 mg/L |  | 
S=C(Nc1ccc2ncnc(Nc3cccc(Cl)c3)c2c1)Nc1cccc2ccccc12 |  | 10 mg/L (≈ 21.9 µM) |  | 
COc1ccc(Nc2ncnc3ccc(NC(=S)Nc4cccc(C#N)c4)cc23)cc1 |  | > 10 mg/L |  | 
Fc1cccc(NC(=S)Nc2ccc3ncnc(Nc4cccc(Cl)c4)c3c2)c1 |  | 10 mg/L (≈ 23.6 µM) |  | inhibition in vivo at 100 mg/kg [1]: 61.1%; inhibition in vivo at 100 mg/kg [4]: 85.7%
S=C(Nc1ccc(Cl)cc1)Nc1ccc2ncnc(Nc3cccc(Cl)c3)c2c1 |  | 10 mg/L (≈ 22.7 µM) |  | 
S=C(Nc1cccc(Cl)c1)Nc1ccc2ncnc(Nc3cccc(Cl)c3)c2c1 | 0.0088 mg/L (≈ 0.02 µM) | 2 mg/L (≈ 4.54 µM) | 556.3 | inhibition in vivo at 100 mg/kg [1]: 16.1%; inhibition in vivo at 100 mg/kg [4]: 77.2%
COc1ccc(Nc2ncnc3ccc(NC(=S)Nc4cccc5ccccc45)cc23)cc1 |  | 10 mg/L (≈ 22.1 µM) |  | 
N#Cc1cccc(NC(=S)Nc2ccc3ncnc(Nc4ccccc4)c3c2)c1 |  | > 10 mg/L |  | 
FC(F)(F)c1cccc(Nc2ncnc3ccc(NC(=S)Nc4cccc5ccccc45)cc23)c1 |  | 10 mg/L (≈ 20.4 µM) |  | 
FC(F)(F)c1cccc(Nc2ncnc3ccc(NC(=S)Nc4ccc(Br)cc4)cc23)c1 | 0.0392 mg/L (≈ 0.0756 µM) | 2 mg/L (≈ 3.86 µM) | 67.1 | Activity [5]: inactive; inhibition in vivo at 100 mg/kg [4]: 9.78%
COc1ccc(Nc2ncnc3ccc(NC(=S)Nc4cccc(Cl)c4)cc23)cc1OC |  | 10 mg/L (≈ 21.5 µM) |  | 
FC(F)(F)c1cccc(Nc2ncnc3ccc(NC(=S)Nc4ccc(Cl)cc4)cc23)c1 |  | 10 mg/L (≈ 21.1 µM) |  | 
S=C(Nc1ccc(Br)cc1)Nc1ccc2ncnc(Nc3ccccc3)c2c1 |  | 10 mg/L (≈ 22.2 µM) |  | 
S=C(Nc1ccccc1)Nc1ccc2ncnc(Nc3cccc(Cl)c3)c2c1 |  | 10 mg/L (≈ 24.6 µM) |  | 
COc1ccc(Nc2ncnc3ccc(NC(=S)Nc4ccc(Cl)cc4)cc23)cc1OC |  | 10 mg/L (≈ 21.5 µM) |  | 
COc1cccc(Nc2ncnc3ccc(NC(=S)Nc4cccc(Cl)c4)cc23)c1 | 0.0115 mg/L (≈ 0.0264 µM) | 2 mg/L (≈ 4.59 µM) | 1615.3 | inhibition in vivo at 100 mg/kg [1]: 28.4%; inhibition in vivo at 100 mg/kg [4]: 46.5%

Continued by falling MIC (Plasmodium falciparum), values first:

IC50 (Plasmodium falciparum) | MIC (Plasmodium falciparum) | Compound | Ratio CC50/IC50 [2] | other results
 | 10 mg/L (≈ 22.1 µM) | COc1cccc(Nc2ncnc3ccc(NC(=S)Nc4cccc5ccccc45)cc23)c1 |  | 
 | 10 mg/L (≈ 21.9 µM) | Fc1cccc(NC(=S)Nc2ccc3ncnc(Nc4cccc(C(F)(F)F)c4)c3c2)c1 |  | 
 | 10 mg/L (≈ 22.9 µM) | COc1cccc(Nc2ncnc3ccc(NC(=S)Nc4ccc(Cl)cc4)cc23)c1 |  | 
0.792 mg/L (≈ 2.03 µM) | 2 mg/L (≈ 5.14 µM) | Fc1cccc(NC(=S)Nc2ccc3ncnc(Nc4ccccc4)c3c2)c1 | 70.3 | 
0.992 mg/L (≈ 2.26 µM) | 2 mg/L (≈ 4.55 µM) | FC(F)(F)c1cccc(Nc2ncnc3ccc(NC(=S)Nc4ccccc4)cc23)c1 | 69 | 
0.303 mg/L (≈ 0.702 µM) | 2 mg/L (≈ 4.63 µM) | COc1ccc(Nc2ncnc3ccc(NC(=S)Nc4ccccc4)cc23)cc1OC | 90 | 
0.813 mg/L (≈ 2 µM) | 2 mg/L (≈ 4.93 µM) | S=C(Nc1cccc(Cl)c1)Nc1ccc2ncnc(Nc3ccccc3)c2c1 | 29 | 
0.243 mg/L (≈ 0.604 µM) | 2 mg/L (≈ 4.98 µM) | COc1ccc(Nc2ncnc3ccc(NC(=S)Nc4ccccc4)cc23)cc1 | 80.4 | 
0.526 mg/L (≈ 1.09 µM) | 2 mg/L (≈ 4.13 µM) | S=C(Nc1ccc(Br)cc1)Nc1ccc2ncnc(Nc3cccc(Cl)c3)c2c1 | 1 | 
 | 2 mg/L (≈ 5.38 µM) | S=C(Nc1ccccc1)Nc1ccc2ncnc(Nc3ccccc3)c2c1 |  | 
0.443 mg/L (≈ 0.954 µM) | 2 mg/L (≈ 4.31 µM) | N#Cc1cccc(NC(=S)Nc2ccc3ncnc(Nc4cccc(C(F)(F)F)c4)c3c2)c1 | 5.5 | 
0.0532 mg/L (≈ 0.127 µM) | 2 mg/L (≈ 4.77 µM) | COc1ccc(Nc2ncnc3ccc(NC(=S)Nc4cccc(F)c4)cc23)cc1 | 206.4 | 
0.683 mg/L (≈ 1.34 µM) | 2 mg/L (≈ 3.92 µM) | COc1ccc(Nc2ncnc3ccc(NC(=S)Nc4ccc(Br)cc4)cc23)cc1OC | 85.7 | 
0.385 mg/L (≈ 0.857 µM) | 2 mg/L (≈ 4.45 µM) | COc1ccc(Nc2ncnc3ccc(NC(=S)Nc4cccc(F)c4)cc23)cc1OC | 63.7 | 
0.207 mg/L (≈ 0.43 µM) | 2 mg/L (≈ 4.15 µM) | COc1ccc(Nc2ncnc3ccc(NC(=S)Nc4cccc5ccccc45)cc23)cc1OC | 133.8 | 
 | 2 mg/L (≈ 4.74 µM) | S=C(Nc1ccc2ncnc(Nc3ccccc3)c2c1)Nc1cccc2ccccc12 |  | 
 | 2 mg/L (≈ 4.93 µM) | S=C(Nc1ccc(Cl)cc1)Nc1ccc2ncnc(Nc3ccccc3)c2c1 |  | 
0.0502 mg/L (≈ 0.104 µM) | 2 mg/L (≈ 4.16 µM) | COc1ccc(Nc2ncnc3ccc(NC(=S)Nc4ccc(Br)cc4)cc23)cc1 | 114.9 | 
0.258 mg/L (≈ 0.643 µM) | 2 mg/L (≈ 4.98 µM) | COc1cccc(Nc2ncnc3ccc(NC(=S)Nc4ccccc4)cc23)c1 | 38.7 | 
0.021 mg/L (≈ 0.0492 µM) | 1 mg/L (≈ 2.34 µM) | COc1cccc(Nc2ncnc3ccc(NC(=S)Nc4cccc(C#N)c4)cc23)c1 | 453 | 
0.0267 mg/L (≈ 0.0636 µM) | 1 mg/L (≈ 2.38 µM) | COc1cccc(Nc2ncnc3ccc(NC(=S)Nc4cccc(F)c4)cc23)c1 | 510.7 | 
